Data published in ChEMBL document CHEMBL4052828, “Discovery of 4-((7H-Pyrrolo[2,3-d]pyrimidin-4-yl)amino)-N-(4-((4-methylpiperazin-1-yl)methyl)phenyl)-1H-pyrazole-3-carboxamide (FN-1501), an FLT3- and CDK-Kinase Inhibitor with Potentially High Efficiency against Acute Myelocytic Leukemia” (J Med Chem, 2018).
Calls of active or inactive are those of the source. The calls are words filed in the database; no cut-off is given here.

How the values were obtained:
CDK2/Cyclin A1 = CDK2/Cyclin A1 (Homo sapiens, UniProt P24941); test: Inhibition of human CDK2/Cyclin A1 using histone H1 as substrate preincubated for 20 mins followed by [gamma-33P]-ATP addition measure after 120 mins by filter binding method; type: protein-complex assay
Procedure, shortened: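 Compound preincubated with kinase 20 min at room temperature. Filter-binding read-out, curve-fitted IC50; mean ± SD of three independent experiments.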

MV4-11 [1] = test: Induction of apoptosis in human MV4-11 cells assessed as early apoptotic cells at 0.5 uM after 24 hrs by annexin V-FITC/propidium iodide staining-based flow cytometric method (reference value: 3.54%); type: functional
Lymphocyte = test: Cytotoxicity against human lymphocytes assessed as decrease in cell viability after 72 hrs by MTT assay; type: cell-based
MV4-11 [2] = test: Cell cycle arrest in human MV4-11 cells assessed as accumulation at G0/G1 phase after 24 hrs by propidium iodide/BrdU staining-based flow cytometric method; type: functional
Procedure, shortened: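 Cells treated with compound for 24 h, then fixed. Double-stained with propidium iodide and BrdU for flow cytometric analysis of cell cycle distribution.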

MV4-11 [3] = test: Antitumor activity against human MV4-11 cells xenografted in nu/nu mouse assessed as tumor regression at 40 mg/kg, iv qd measured on day 21 relative to vehicle-treated control; type: functional
Procedure, shortened: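 Female nu/nu mice bearing MV4-11 xenografts; dosing began once tumors reached 200 mm3. Given iv once daily for 21 days, with a vehicle-only group. Body weight and tumor size tracked relative to initial values, set as 100%. Tumors weighed at the end of the 22-day treatment period.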

[4] = Terminal half life in rat liver microsomes by LC-MS/MS analysis; type: ADME, microsome; conditions: read-out: beta t1/2 (converted)
Procedure, shortened: (§1)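 Metabolic stability measured by incubating compound in human, rat, mouse, dog and monkey liver microsomes. Terminal t1/2 determined.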

[5] = Intrinsic clearance in dog liver microsomes by LC-MS/MS analysis; type: ADME, Canis lupus familiaris, microsome; conditions: read-out: CLH
RS4-11 = test: Growth inhibition of human RS4:11 cells after 72 hrs by CellTiter-Glo assay; type: functional; conditions: RS4-11, 72 h
MV4-11 [6] = test: Induction of apoptosis in human MV4-11 cells assessed as early apoptotic cells at 1 uM after 24 hrs by annexin V-FITC/propidium iodide staining-based flow cytometric method (reference value: 3.54%); type: functional
[7] = Terminal half life in cynomolgus monkey liver microsomes by LC-MS/MS analysis; type: ADME, Macaca fascicularis, microsome; conditions: read-out: beta t1/2 (converted); procedure, shortened: as §1
[8] = Terminal half life in dog liver microsomes by LC-MS/MS analysis; type: ADME, Canis lupus familiaris, microsome; conditions: read-out: beta t1/2 (converted); procedure, shortened: as §1
MCF7 = test: Growth inhibition of human MCF7 cells after 72 hrs by CellTiter-Glo assay; type: functional; conditions: MCF7, 72 h
MV4-11 [9] = test: Induction of apoptosis in human MV4-11 cells assessed as early apoptotic cells at 0.2 uM after 24 hrs by annexin V-FITC/propidium iodide staining-based flow cytometric method (reference value: 3.54%); type: functional
[10] = target: Receptor-type tyrosine-protein kinase FLT3 (Homo sapiens) (UniProt P36888); test: Inhibition of FLT3 phosphorylation in human MV4-11 cells assessed as decrease in ERK phosphorylation at 0.02 to 1 uM after 24 hrs by Western blot analysis; type: cell-based
Procedure, shortened: (§2)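 MV4-11 cells treated with increasing concentrations of compound for 24 h. Lysates immunoblotted for phosphorylated FLT3, STAT5, ERK, AKT and Rb.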

MV4-11 [11] = test: Antitumor activity against human MV4-11 cells xenografted in nu/nu mouse assessed as tumor regression at 15 mg/kg, iv qd measured on day 21 relative to vehicle-treated control; type: functional
Mus musculus = test: Toxicity in nu/nu mouse xenografted with human MV4-11 cells assessed as body weight loss at 15 to 40 mg/kg, iv qd administered for 21 days measuring during compound dosing; type: organism-based; conditions: in vivo, 504 h
Procedure, shortened: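 Female nu/nu mice carried established MV4-11 xenografts. Once tumors reached 200 mm3, mice were grouped and given compound or vehicle by intravenous injection once daily at 15, 30 or 40 mg/kg/d for 21 days. A Cytarabine arm received 50 mg/kg/d iv. Body weight was tracked during dosing and expressed relative to initial weight set as 100%.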

[12] = Intrinsic clearance in mouse liver microsomes by LC-MS/MS analysis; type: ADME, microsome; conditions: read-out: CLH
NCI-H82 = test: Growth inhibition of human NCI-H82 cells after 72 hrs by CellTiter-Glo assay; type: functional; conditions: NCI-H82, 72 h
MV4-11 [13] = test: Induction of apoptosis in human MV4-11 cells assessed as late apoptotic cells at 0.2 uM after 24 hrs by annexin V-FITC/propidium iodide staining-based flow cytometric method (reference value: 2.54%); type: functional
[14] = target: Receptor-type tyrosine-protein kinase FLT3 (Homo sapiens) (UniProt P36888); test: Inhibition of FLT3 phosphorylation in human MV4-11 cells assessed as decrease in STAT5 phosphorylation at 0.02 to 1 uM after 24 hrs by Western blot analysis; type: cell-based; procedure, shortened: as §2

Chain of Receptor-type tyrosine-protein kinase FLT3 (Homo sapiens) (P36888 whole entry): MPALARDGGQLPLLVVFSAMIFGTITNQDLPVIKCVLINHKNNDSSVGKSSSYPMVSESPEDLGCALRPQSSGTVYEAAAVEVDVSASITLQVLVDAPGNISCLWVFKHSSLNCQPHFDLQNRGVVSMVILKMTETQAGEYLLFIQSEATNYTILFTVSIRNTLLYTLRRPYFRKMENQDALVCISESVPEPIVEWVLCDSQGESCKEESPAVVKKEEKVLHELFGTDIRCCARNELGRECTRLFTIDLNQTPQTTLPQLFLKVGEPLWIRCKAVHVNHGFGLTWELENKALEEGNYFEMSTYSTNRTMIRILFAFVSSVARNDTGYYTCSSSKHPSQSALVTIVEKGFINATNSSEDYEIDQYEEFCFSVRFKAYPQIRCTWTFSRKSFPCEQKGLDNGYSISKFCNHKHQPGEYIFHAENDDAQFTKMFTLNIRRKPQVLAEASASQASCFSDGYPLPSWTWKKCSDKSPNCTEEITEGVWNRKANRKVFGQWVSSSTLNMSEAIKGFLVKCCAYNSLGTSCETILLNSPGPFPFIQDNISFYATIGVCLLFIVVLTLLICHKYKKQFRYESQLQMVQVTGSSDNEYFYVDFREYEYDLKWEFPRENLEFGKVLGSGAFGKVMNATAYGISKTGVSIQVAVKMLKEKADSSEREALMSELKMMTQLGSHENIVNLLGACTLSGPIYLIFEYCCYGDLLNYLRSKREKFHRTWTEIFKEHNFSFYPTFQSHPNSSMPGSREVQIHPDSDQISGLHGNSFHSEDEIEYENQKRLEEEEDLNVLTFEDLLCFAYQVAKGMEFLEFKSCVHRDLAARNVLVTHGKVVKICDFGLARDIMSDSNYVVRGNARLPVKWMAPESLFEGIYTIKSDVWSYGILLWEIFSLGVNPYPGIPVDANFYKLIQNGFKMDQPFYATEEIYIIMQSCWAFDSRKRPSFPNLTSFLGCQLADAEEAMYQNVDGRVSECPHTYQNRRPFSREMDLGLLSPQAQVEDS

Compound: CN1CCN(Cc2ccc(NC(=O)c3n[nH]cc3Nc3ncnc4[nH]ccc34)cc2)CC1
- IC50 (CDK2/Cyclin A1): 2.47 nM
- Activity (MV4-11 [1]): 28.54%
- IC50 (Lymphocyte): 492 nM
- Activity (MV4-11 [2]): Dose-dependent effect
- Activity (MV4-11 [3]): 81.33%
- half-life [4]: 61.9 min
- CLint scaled [5]: 129 mL/min/kg
- GI50 (RS4-11): 50 nM
- Activity (MV4-11 [6]): 31.56%
- half-life [7]: 51.3 min
- half-life [8]: 15.4 min
- GI50 (MCF7): 2840 nM
- Activity (MV4-11 [9]): 15.02%
- inhibition [10]: Active
- Activity (MV4-11 [11]): -6.11%
- Activity (Mus musculus): Non-Toxic
- CLint scaled [12]: 139 mL/min/kg
- GI50 (NCI-H82): 110 nM
- Activity (MV4-11 [13]): 9.33%
- inhibition [14]: Active
